Bioassay records from PubChem.
A selection: hits, their analogues and other compounds. The true share with any hit is near 1.7%.
Rpn11 inh = Rpn11 (human) deubiquitinase inhibition; O00487; human 26S proteasome, Ub4-pepOG fluorescence polarization; 20S core pre-blocked with epoxomicin; inhibition, % at 20 µM; hit rate 0.59% among 360,000;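 active = inhibition at 20 µM, scaled to each plate's controls, above about 33%, limit read from the data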
Target sequence (O00487 whole entry, looked up): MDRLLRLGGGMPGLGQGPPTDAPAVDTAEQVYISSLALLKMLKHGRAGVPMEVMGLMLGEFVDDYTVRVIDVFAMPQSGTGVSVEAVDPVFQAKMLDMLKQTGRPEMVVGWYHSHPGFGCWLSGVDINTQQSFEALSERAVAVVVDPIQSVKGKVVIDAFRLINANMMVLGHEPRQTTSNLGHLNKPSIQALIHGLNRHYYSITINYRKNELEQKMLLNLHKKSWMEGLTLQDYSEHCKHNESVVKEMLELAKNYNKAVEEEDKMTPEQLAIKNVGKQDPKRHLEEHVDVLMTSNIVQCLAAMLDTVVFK
UCH37 inh = inhibitors of human deubiquitinating enzyme UCH37; Q9Y5K5; purified proteasome/UCH37, Ub-AMC cleavage fluorescence; inhibition, % (no concentration beside the values); hit rate 0.33% among 330,000;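 active = mean inhibition over replicate wells above about 20%, limit read from the data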
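Reagent: Ub-AMC substrate; assay system: Proteasome-associated human UCH37 deubiquitinase; controls: no-proteasome and no-compound wells; read-out: % inhibition of Ub-AMC cleavage fluorescence; timing: 30 min preincubation with enzyme, 25 min cleavage at room temperature; signal: AMC fluorescence from Ub-AMC cleavage, excitation 355 nm, emission 460 nm; buffer or medium: Tris-HCl pH 7.4 plus ovalbumin, ATP-MgCl2, DTT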
PLC-gamma1 inh = PLC-gamma1 (human) inhibition, primary screen; purified PLC-gamma1, fluorogenic substrate, fluorescence; hit rate 0.84% among 370,000; AID 720700; P19174; inhibition, % at 12.2 µM; in the data active = inhibition above about 9.5%
PLCb3 inh = blocks human PLC-beta3 enzyme activity. inhibition, % at 12.2 µM. Q01970. hit rate 0.18% among 370,000. Purified PLC-beta3, fluorogenic substrate, fluorescence; in the data active = inhibition above about 11%
UCH37 reconfirm = UCH37 Ub-AMC cleavage inhibition, confirmed. shares compounds with UCH37 inh. Proteasome-bound UCH37, Ub-AMC cleavage fluorescence. inhibition, % at 20 µM. hit rate 27% among 480;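 active = average inhibition over replicates above about 50%, so the earlier screening hit is confirmed, limit read from the data; inactive = the rest, counted as false positives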;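 also: based on cleavage rate fitted by regression over a 30 min kinetic read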
Of the large screens only hits and unclear results are named; the others gave an inactive call (follow-up assays come after a bar, where shown).

CC(=O)O[C@@H]1C=C[C@](C)(O)C[C@@H](C)CC=C[C@H]2[C@H](O)C(C)=C(C)[C@H]3[C@H](Cc4ccccc4)NC(=O)[C@@]123	none (no result: Rpn11 inh, PLC-gamma1 inh, PLCb3 inh)
O=C(O)c1cccc2c1NC(C(=O)O)C1CC(Sc3ccccc3[N+](=O)[O-])C(Cl)C21 (stereo not given)	PLC-gamma1 inh 19.1
Cc1cc(N=Nc2ccccc2C)ccc1N	PLC-gamma1 inh 9.6
Cn1c(=O)[nH]c2nncnc2c1=O	UCH37 inh 30 | UCH37 reconfirm inactive
O=[N+]([O-])c1cc(S(=O)(=O)c2ccc(O)c([N+](=O)[O-])c2)ccc1O	PLC-gamma1 inh 35.3
CC(C)(C)NC(=S)N=C(N)N[N+](=O)[O-]	none (no result: Rpn11 inh, PLC-gamma1 inh, PLCb3 inh)
CCn1nc(-c2cccs2)nc2c(=O)n(C)c(=O)nc1-2	UCH37 inh 95.2 (no result: PLC-gamma1 inh, PLCb3 inh)
N#Cc1c(N=CC2C(=O)NC(=S)NC2=O)sc2c1CCCC2	none (no result: Rpn11 inh, PLC-gamma1 inh, PLCb3 inh)
Cc1c(N=Nc2c(O)[nH]c(=S)[nH]c2=O)c(=O)n(-c2ccccc2)n1C	UCH37 inh 30.2 | UCH37 reconfirm inactive
O=C(CN1CCN(Cc2cccc(Cl)c2)C1=O)N1CCC2(CC1)OCCO2	none
C=C1[C@@H](C)[C@H]2[C@H](Cc3ccccc3)NC(=O)[C@]23OC(=O)C=C[C@H](O)CCC[C@@H](C)CC=C[C@H]3[C@@H]1O	none (no result: Rpn11 inh, PLC-gamma1 inh, PLCb3 inh)
CNC(=O)ON=C(N)Cc1csc2ccccc12	none (no result: Rpn11 inh, PLC-gamma1 inh, PLCb3 inh)
CCN1C(=O)C(=C/C=C/c2ccco2)C(=O)N(CC)C1=S	none (not shown: Rpn11 inh)
COC(=O)C1=C(c2ccc(F)cc2F)C[C@@H]2CC[C@H]1N2C(=O)NCCNC(C)=O	UCH37 inh 24.6 (no result: PLC-gamma1 inh, PLCb3 inh)
CC(=O)Nc1ccc([As](=O)(O)c2ccc([N+](=O)[O-])cc2)cc1	none
COc1ccc(N2C(=O)/C(=C/c3ccc(N(C)C)o3)C(=O)NC2=S)cc1	UCH37 inh 25.2 (not shown: Rpn11 inh) | UCH37 reconfirm inactive
CCC(CC(c1ccccc1)c1c(O)c2ccccc2oc1=O)=NNC(N)=S (stereo not given)	none (no result: Rpn11 inh, PLC-gamma1 inh, PLCb3 inh)
O=C1NC(=O)N(c2ccccc2F)C(=O)/C1=C/c1ccc(Sc2nc3ccccc3[nH]2)o1	Rpn11 inh 83.0
CCN(CC)c1ccc(/C=C2\C(=O)NC(=S)N(c3ccc(OC)cc3OC)C2=O)o1	UCH37 inh 27 (not shown: Rpn11 inh, PLC-gamma1 inh, PLCb3 inh) | UCH37 reconfirm inactive
COc1cc2c(cc1OC)-c1c(OC)c(OC)cc3c1C(C2)N(C)CC3 (stereo not given)	UCH37 inh 28 | UCH37 reconfirm inactive
O=C1NC(=O)N(c2cccc(Cl)c2)C(=O)/C1=C\c1ccc(Sc2nc3ccccc3[nH]2)o1	Rpn11 inh 58.4
COC(=O)C1=C(c2ccc(OC(F)(F)F)cc2)C[C@@H]2CC[C@H]1N2C(=O)NCCOc1ccc(OC)cc1	UCH37 inh 49 | UCH37 reconfirm inactive
CCOc1ccc(-n2c(-c3cccs3)nc3ccccc3c2=O)cc1	none
O=C1NC(=O)C(=Cc2ccc(N3CCOCC3)o2)C(=O)N1	UCH37 inh 27 (not shown: Rpn11 inh) | UCH37 reconfirm inactive
Cc1cc(C)cc(N2C(=O)/C(=C\c3ccc(N4CCN(C)CC4)o3)C(=O)NC2=S)c1	UCH37 inh 23.6 (not shown: Rpn11 inh)
COP(=O)(OC)C(C=O)=NNc1ccc([N+](=O)[O-])cc1	UCH37 inh 20.2 (no result: Rpn11 inh, PLC-gamma1 inh, PLCb3 inh)
COC(=O)C(O)(c1c(C)[nH]n(-c2ccccc2)c1=O)C(F)(F)F (stereo not given)	UCH37 inh 85 | UCH37 reconfirm 60
CCN(CC)c1ccc(/C=C2\C(=O)NC(=S)N(C)C2=O)o1	UCH37 inh 26 (not shown: Rpn11 inh) | UCH37 reconfirm inactive
COc1ccccc1/C=C1/C(=NO)C2CCN1CC2	none (no result: Rpn11 inh, PLC-gamma1 inh, PLCb3 inh)
CCn1c(O)c(C=Nc2ccc(N3CCOCC3)cc2)c(=O)n(CC)c1=S	none
O=C(CSC1c2ccccc2-c2ccccc21)NN=Cc1ccc(C(=O)O)cc1	none (no result: Rpn11 inh, PLC-gamma1 inh, PLCb3 inh)
C[C@H]1CCCC=CC2C[C@H](O)CC2[C@H](O)C=CC(=O)O1 (stereo not given in full)	none (no result: Rpn11 inh, PLC-gamma1 inh, PLCb3 inh)
CCCCCC(=NO)c1c(C)[nH]c2ccccc12	none (no result: Rpn11 inh, PLC-gamma1 inh, PLCb3 inh)
CNC(=O)ON=C(N)Cc1csc2ccc(Cl)cc12	none (no result: Rpn11 inh, PLC-gamma1 inh, PLCb3 inh)
O=[N+]([O-])c1cccc(O)c1	none
CCN(CC)c1ccc(N=Cc2c(O)n(-c3ccccc3)c(=O)[nH]c2=O)cc1	none
COC(=O)c1nc(-c2ccc3c(n2)C(=O)C(N)=C(OC)C3=O)c(N)c(-c2ccc(OC)c(OC)c2O)c1C	UCH37 inh 69 | UCH37 reconfirm inactive
O=c1[nH]c(=O)n(CCC2=CCCCC2)c(O)c1C=NCc1cccnc1	UCH37 inh 44 | UCH37 reconfirm inactive
